This passage reports Ratio, Km and Vmax results from ChEMBL document CHEMBL1126990, “Design and synthesis of 18F-labeled neurotoxic analogs of MPTP” (J Med Chem, 1993).

Format in all cases: ADME
A short description of data set [1]: Ratio between Vmax and Km. Summed up: (§1)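 Rat liver MAO (crude P2 mitochondrial fraction from adult male Wistar rats, in pH 7.4 phosphate buffer) incubated with substrate at 30 μM to 5 mM; colorimetric detection of H2O2 formed. Blanks contained 0.1 mM pargyline. Vmax and Km from linear regression of Lineweaver-Burk plots; means ± SE of n separate experiments; ANOVA with post-hoc Scheffe test.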

The nature of data set [2]: separate experiments, n=5). Summed up:
as §1

The species entered for a further data set is Rattus norvegicus. The experiment in a line: Maximal rate (Vmax) for oxidation by rat liver MAO (results are means of number of separate experiments, n=5). In short, it runs like this:
as §1

For orientation: Km means the substrate concentration at which the rate is half of its maximum. One may read the Vmax as the top rate of the reaction or transport when substrate is in excess. For `CN1CC=C(c2ccccc2)CC1`, the Ratio in data set [1] is reported as 2.42. Also, in data set [2], the Km was found to be 90 µM. In addition, the Vmax in the data set filed under Rattus norvegicus was 218 nM hr-1 (mg of protein)-1.
